Assay type in all cases: functional
For assay [1], the system named is Bromus diandrus var. rigidus. In words: Herbicidal activity against ALS-inhibiting herbicide-resistant two-leaf stage Bromus diandrus var. rigidus biotype R4 seedlings exposed to compound spraying measured 28 days after compound spraying. In outline: (§1)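 Seedlings germinated on 1% water agar (7–10 days, ambient) were sprayed at the 2–3-leaf stage with a sulfonylurea at 1.875–240 g ha−1, with no malathion. Percent survival was scored with three replicate treatments. LD50 came from non-linear regression, and R/S is the ratio of resistant to susceptible LD50.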

Assay [2] concerns Bromus diandrus var. rigidus. In words: Herbicidal activity against ALS-inhibiting herbicide-resistant two-leaf stage Bromus diandrus var. rigidus biotype R3 seedlings exposed to compound spraying measured 28 days after compound spraying. The procedure, abridged: as §1
The subject of assay [3] is Bromus diandrus var. rigidus. As to the kind of experiment: Herbicidal activity against ALS-inhibiting herbicide-resistant two-leaf stage Bromus diandrus var. rigidus biotype R2 seedlings exposed to compound spraying measured 28 days after compound spraying. In outline:
as §1

The subject of assay [4] is Bromus diandrus var. rigidus. As to the kind of experiment: Herbicidal activity against ALS-inhibiting herbicide-susceptible two-leaf stage Bromus diandrus var. rigidus seedlings exposed to compound spraying measured 28 days after compound spraying. The procedure, abridged:
as §1

Assay [5] relates to Bromus diandrus var. rigidus. As to the kind of experiment: Herbicidal activity against ALS-inhibiting herbicide-resistant two-leaf stage Bromus diandrus var. rigidus biotype R1 seedlings exposed to compound spraying measured 28 days after compound spraying. In outline: as §1
Assay [6] relates to Bromus diandrus var. rigidus. In words: Resistance index, ratio of LD50 for ALS-inhibiting herbicide-resistant two-leaf stage Bromus diandrus var. rigidus biotype R6 to ALS-inhibiting herbicide-susceptible two-leaf stage Bromus diandrus var. rigidus. The procedure, abridged: as §1
Assay [7] has as its system Bromus diandrus var. rigidus. As to the kind of experiment: Resistance index, ratio of LD50 for ALS-inhibiting herbicide-resistant two-leaf stage Bromus diandrus var. rigidus biotype R5 to ALS-inhibiting herbicide-susceptible two-leaf stage Bromus diandrus var. rigidus. The procedure, abridged:
as §1

In assay [8] the test system is Bromus diandrus var. rigidus. As to the kind of experiment: Resistance index, ratio of LD50 for ALS-inhibiting herbicide-resistant two-leaf stage Bromus diandrus var. rigidus biotype R4 to ALS-inhibiting herbicide-susceptible two-leaf stage Bromus diandrus var. rigidus. The procedure, abridged:
as §1

Assay [9] concerns Bromus diandrus var. rigidus. As to the kind of experiment: Resistance index, ratio of LD50 for ALS-inhibiting herbicide-resistant two-leaf stage Bromus diandrus var. rigidus biotype R3 to ALS-inhibiting herbicide-susceptible two-leaf stage Bromus diandrus var. rigidus. The procedure, abridged:
as §1

Assay [10] has as its system Bromus diandrus var. rigidus. As to the kind of experiment: Resistance index, ratio of LD50 for ALS-inhibiting herbicide-resistant two-leaf stage Bromus diandrus var. rigidus biotype R2 to ALS-inhibiting herbicide-susceptible two-leaf stage Bromus diandrus var. rigidus. In outline: as §1
Assay [11] deals with Bromus diandrus var. rigidus. As to the kind of experiment: Resistance index, ratio of LD50 for ALS-inhibiting herbicide-resistant two-leaf stage Bromus diandrus var. rigidus biotype R1 to ALS-inhibiting herbicide-susceptible two-leaf stage Bromus diandrus var. rigidus. In outline:
as §1

In assay [12] the test system is Bromus diandrus var. rigidus. As to the kind of experiment: Herbicidal activity against ALS-inhibiting herbicide-resistant two-leaf stage Bromus diandrus var. rigidus biotype R6 seedlings exposed to compound spraying measured 28 days after compound spraying. In outline: as §1
The subject of assay [13] is Bromus diandrus var. rigidus. In words: Herbicidal activity against ALS-inhibiting herbicide-resistant two-leaf stage Bromus diandrus var. rigidus biotype R5 seedlings exposed to compound spraying measured 28 days after compound spraying. In outline: as §1

In the case of `Cc1cc(C)nc(NC(=O)NS(=O)(=O)c2ccccc2C(=O)O)n1` [SULFOMETURON], the LD50 is recorded as 30 g/ha in assay [1]; 31 g/ha in assay [2]; 33 g/ha in assay [3]; 10 g/ha in assay [4]; 30 g/ha in [5]; 41 g/ha in assay [12]. The same compound gave an LD50 in assay [13] of 38 g/ha. The Ratio was determined as 4.1 in assay [6]; 3.8 in [7]; 3 in assay [8]; 3.1 in assay [9]; 3.3 in assay [10]; 3 in [11].

(Values after ChEMBL document CHEMBL3044625, “Non-target-site-based resistance to ALS-inhibiting herbicides in six Bromus rigidus populations from Western Australian cropping fields” (Pest Manag Sci, 2012).)
